Test [1] concerns the target ATP binding cassette transporter Abc1p (Issatchenkia orientalis) (UniProt Q09GQ4). The test can be described thus: Inhibition of Candida krusei ABC1 expressed in Saccharomyces cerevisiae isolate ADdelta at 131 nM. The following applies: Pichia kudriavzevii. In outline: (§1)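 Agarose disk-diffusion test of S. cerevisiae AD overexpressing C. krusei Abc1p, with the parent AD strain as comparison. Cells were pregrown from YPD overnight into CSM to mid-log at 30°C. They were seeded at OD600 0.008 in CSM with 0.6% agarose, overlaid on CSM agar (pH 7.0). Paper disks carrying set nmol amounts of xenobiotic were applied, and plates were incubated at 30°C for 48 h before reading growth inhibition zones.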

The subject of test [2] is Pichia kudriavzevii. The test can be described thus: Increase in ABC1 mRNA expression in Candida krusei B2402 after 60 mins by hot-phenol extraction based Northern blotting. It counts as functional, organism-based.
Test [3] deals with Pichia kudriavzevii. The test can be described thus: Increase in ERG11 mRNA expression in Candida krusei B2401 after 60 mins by hot-phenol extraction based Northern blotting. It counts as functional, organism-based.
In test [4] the target is ATP binding cassette transporter Abc1p (Issatchenkia orientalis) (UniProt Q09GQ4). The test can be described thus: Inhibition of Candida krusei ABC1 expressed in Saccharomyces cerevisiae isolate ADdelta at 2.5 uM. The following applies: Pichia kudriavzevii. The method in brief:
as §1

The target is the same in test [5]. The test can be described thus: Inhibition of Candida krusei ABC1 expressed in Saccharomyces cerevisiae isolate ADdelta at 8 nM. As to conditions: Pichia kudriavzevii.
Test [6] has the same target. Description: Inhibition of Candida krusei ABC1 expressed in Saccharomyces cerevisiae isolate ADdelta at 4 nM. The following applies: Pichia kudriavzevii.
The target is the same in test [7]. Description: Inhibition of Candida krusei IF011 Abc1p assessed as reduction of itraconazole MIC at 5 ug after 48 hrs by agarose diffusion assay. The following applies: Pichia kudriavzevii.
For test [8] the target is unchanged. Description: Inhibition of Candida krusei Abc1p expressed in Saccharomyces cerevisiae isolate AD assessed as reduction of itraconazole MIC at 5 ug after 48 hrs by agarose diffusion assay. As to conditions: Pichia kudriavzevii.
Test [9] shares this target. Description: Inhibition of Candida krusei B2399 Abc1p assessed as reduction of itraconazole MIC at 5 ug after 48 hrs by agarose diffusion assay. As to conditions: Pichia kudriavzevii.
Test [10] shares this target. The test can be described thus: Inhibition of Candida krusei ABC1 expressed in Saccharomyces cerevisiae isolate ADdelta at 0.37 nM. The following applies: Pichia kudriavzevii.

Activity calls are given as the source filed them. The calls are words filed in the database; no cut-off is given here.

Consider `COC(=O)c1ccccc1-c1c2ccc(=N)cc-2oc2cc(N)ccc12`, for which, in [1], the outcome was Active.

As to `CC(C)[C@@H](C)/C=C/[C@@H](C)[C@H]1CC[C@H]2C3=CC=C4C[C@@H](O)CC[C@]4(C)[C@H]3CC[C@]12C`, the outcome in the test with Pichia kudriavzevii [2] and in the test with Pichia kudriavzevii [3] was inactive.

As for `C[C@H]1c2cccc(O)c2C(=O)C2=C(O)[C@]3(O)C(=O)C(C(N)=O)=C(O)[C@@H](N(C)C)[C@@H]3[C@@H](O)[C@@H]21`, the result in test [4] was inactive.

Turning to `CO[C@@H]1C[C@@H](C[C@H]2CC[C@H](C)[C@H]([C@@H](C)C(=O)O)O2)O[C@]2(O[C@](C)([C@H]3CC[C@@](C)([C@@H]4O[C@@H]([C@H]5O[C@@](O)(CO)[C@H](C)C[C@@H]5C)C[C@@H]4C)O3)C[C@H]2C)[C@@H]1C`, the result in test [5] was Active.

Regarding `O=[N+]([O-])c1cc[n+]([O-])c2ccccc12`, the result in test [6] was inactive.

Turning to `C=CC[C@@H]1/C=C(\C)C[C@H](C)C[C@H](OC)[C@H]2O[C@@](O)(C(=O)C(=O)N3CCCC[C@H]3C(=O)O[C@H](/C(C)=C/[C@@H]3CC[C@@H](O)[C@H](OC)C3)[C@H](C)[C@@H](O)CC1=O)[C@H](C)C[C@@H]2OC`, the result in test [7], in [8] and in test [9] was Active.

In the case of `C[C@@H]1C[C@@H]([C@H](O)CC2CC(=O)NC(=O)C2)C(=O)[C@@H](C)C1`, the outcome in [10] was Active.
